Source: PubChem BioAssay (several laboratories)
Most compounds without a hit are left out; they make up all but 3.9% or so of the library.
CHOP UPR activ = apoptotic UPR (CHOP) activation; CHO-CHOP luciferase reporter, luminescence; percent of tunicamycin response over DMSO baseline; activation, % at 10 µM; hit rate 0.34% among 330,000; AID 449763;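 active = at 10 µM dose, activation of 40% or more, normalized to positive control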;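 also: 100% = tunicamycin at 10 µg/mL and 0% = DMSO alone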
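System: CHO-CHOP luciferase reporter cell line | Buffer or medium: F12 medium containing 10% fetal bovine serum | Doses: One dose, 10 µM in 0.5% DMSO | Times: 6 h compound exposure at 37 °C after overnight seeding | Signal: Luciferase luminescence | Read-out: % activation vs tunicamycin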
Jurkat NFkB inh = inhibitors of the PMA/ionomycin-induced NF-kB reporter in Jurkat cells. PMA/ionomycin-induced NF-kB luciferase reporter, luminescence. inhibition, % at 4 µM. hit rate 0.53% among 330,000. AID 435003; in the data active = inhibition above about 50%
Gli-Sufu antag = Gli-Sufu pathway antagonism; Sufu-KO-LIGHT fibroblasts, Gli luciferase reporter luminescence; inhibition, % at 5 µM; hit rate 0.74% among 340,000; AID 588413;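 active = inhibition above about 55%, limit read from the data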;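 also: 0% = DMSO-treated cells and 100% = wells with medium but no cells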
697 NFkB inh = inhibitors of the PMA/ionomycin-induced NF-kB reporter in 697 B cells | 697 B-cell NF-kB luciferase reporter, 16 h | inhibition, % at 4 µM | hit rate 0.33% among 330,000; in the data active = inhibition above about 35%
XBP1 UPR activ = activators of adaptive arm of unfolded protein response (XBP1); CHO-XBP1 luciferase reporter, IRE1-XBP1 UPR activation, luminescence; percent of tunicamycin response, DMSO as zero; activation, % at 20 µM; hit rate 0.33% among 330,000;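 active = versus positive control, 20 µM dose yields 30% or more activation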;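 also: 100% = tunicamycin at 10 µg/mL and 0% = DMSO only wells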
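Material: CHO-XBP1 cells stably carrying IRE1-XBP1-driven luciferase reporter / Amount: 1000 cells per well / Compound: 20 µM, 1% DMSO / Times: 6 h treatment, 37 °C / Detection: luciferase luminescence / Measure: % activation of reporter signal versus tunicamycin and DMSO controls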
CHOP inh = inhibitors of CHOP induction in ER stress response. CHO-K1 CHOP-promoter luciferase, tunicamycin-induced, 15-18 h. inhibition, % at 10 µM. hit rate 3.8% among 220,000. AID 2732;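 active = compounds that reduced the stress-induced luciferase reporter signal by more than about 70% of percent inhibition, limit read from the data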;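 also: 0% = tunicamycin plus vehicle and 100% = wells without tunicamycin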
Jurkat NFkB conf = lowers PMA/ionomycin-induced NF-kB signal in Jurkat cells; shares compounds with Jurkat NFkB inh; Jurkat NF-kB luciferase, 16 h; inhibition, % at 4 µM; hit rate 27% among 2,700;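 active = inhibition reaching about 45% at 4 µM in either replicate, limit read from the data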;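 also: plate controls were PMA/ionomycin stimulated DMSO wells for no effect and unstimulated DMSO wells for full effect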
697 NFkB conf = inhibitors of the PMA/ionomycin-induced NF-kB reporter in 697 B cells, retest | shares compounds with 697 NFkB inh | 697 B-cell NF-kB luciferase, 16 h | inhibition, % at 4 µM | hit rate 35% among 2,000; in the data active = inhibition mostly above about 28%, no sharp cut-off; inactive = mostly below about 22%
CHOP UPR conf = apoptotic UPR (CHOP) activation, confirmed; shares compounds with CHOP UPR activ; CHO-CHOP cells, CHOP-luciferase reporter luminescence; percent of tunicamycin response, DMSO as zero; activation, % at 10 µM; hit rate 64% among 1,000; AID 463112; in the data active = activation above about 33%;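 also: 0% = DMSO wells and 100% = tunicamycin 10 µg/mL wells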
UPR XBP1 confirm = adaptive UPR (XBP1) activation, confirmed; shares compounds with XBP1 UPR activ; CHO-XBP1 IRE1-XBP1 luciferase reporter, luminescence; activation, % at 20 µM; hit rate 63% among 1,000;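 active = reporter signal at least 30% of the positive control's activation in two or more of four replicate wells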;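 also: plate controls were DMSO negative control for no effect and tunicamycin 10 µg/mL positive control for full effect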
Gli antag conf = Gli-SUFU antagonism confirmation, single concentration. hit rate 40% among 2,500. Sufu-KO-LIGHT cells, Gli luciferase reporter, luminescence. AID 602428. inhibition, % at 5 µM. shares compounds with Gli-Sufu antag;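 active = mean inhibition at 5 µM reaching about 45%, limit read from the data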;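 also: plate controls were DMSO-treated cells for no effect and wells lacking cells for full effect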
SufuKO cytotox = counter-screen for Gli-SUFU antagonists: cytotoxicity | hit rate 32% among 2,500 | shares compounds with Gli-Sufu antag | Sufu-KO-LIGHT cells cytotoxicity, ATP luminescence | AID 651994 | cytotoxicity, % at 5 µM;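 active = mean cytotoxicity at 5 µM above about 25%, limit read from the data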;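 also: cells exposed to compound overnight for roughly 16 to 18 hours; plate controls were DMSO wells with cells for no effect and medium without cells for full effect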
Wnt3a counter = Wnt3a reporter inhibition counter-screen; shares compounds with Gli-Sufu antag; Wnt-LIGHT cells, Wnt3a-driven luciferase reporter, luminescence; inhibition, % at 6.25 µM; hit rate 20% among 2,500; AID 651995;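 active = mean inhibition above about 25%, limit read from the data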
* = called active by the depositor; i = inactive; nt = no result shown.

SMILES	CHOP UPR activ	Jurkat NFkB inh	Gli-Sufu antag	697 NFkB inh	XBP1 UPR activ	CHOP inh	Jurkat NFkB conf	Gli antag conf	SufuKO cytotox	Wnt3a counter	others
COc1ccccc1C1CCN(C(=O)c2ccc(C(C)(C)C)cc2)CC1	0.4	6.8	7.4	3.0	1.1	nt	nt	nt	nt	nt
N#Cc1nc(-c2ccccc2F)oc1N1CCCCC1	3.2	-7.0	-10.2	12.9	3.8	nt	nt	nt	nt	nt
COc1cc(-c2noc(C)c2/C=C/c2ccc(OC(C)=O)cc2)cc(OC)c1OC	2.8	67.5*	53.2	-45.4	31.9*	nt	49.0*	68.9*	58.4*	4.8	UPR XBP1 confirm=32.2*
Cc1cnc(NC(=O)Nc2ccc(Cl)cc2)s1	7.9	81.0*	75.5*	64.6*	-0.5	11.9	24.5	48.6*	11.3	-125.1	697 NFkB conf=49.2*
CCN1CCN(c2ccc(NC(=O)c3ccc4c(c3)OCCO4)cc2C)CC1	2.0	-164.8	-49.8	-76.1	0.2	nt	-40.4	nt	nt	nt
CCCCc1ccc(NC(=O)C(=O)NCCN2CCN(Cc3ccc([N+](=O)[O-])cc3)CC2)cc1	4.4	51.4*	56.0*	17.3	5.6	52.5	59.4*	42.9	19.4	5.5
O=C(NC1CCN(Cc2ccccc2)CC1)c1ccc(S(=O)(=O)NCc2ccco2)cc1	0.0	51.3*	53.8	-33.5	-2.2	6.9	10.0	20.1	24.4	-11.6
CCOC(=O)C1=CN(Cc2ccco2)S(=O)(=O)N(CC)C1c1cccc(OC)c1 (stereo not drawn)	1.0	nt	51.7	-5.2	0.6	nt	nt	10.3	22.0	-16.4
O=C(O)c1ccc(N/N=C/c2cccc(C(F)(F)F)c2)cc1	3.6	-19.5	-55.4	-443.0	0.1	nt	nt	nt	nt	nt	697 NFkB conf=17.8
Cc1nc2ccccc2n1-c1nc(-c2ccco2)cc(C(F)(F)F)n1	174.1*	83.1*	67.5*	-43.3	57.0*	nt	29.8	77.5*	19.6	77.3*	CHOP UPR conf=132.5*;UPR XBP1 confirm=43.4*
CCOC(=O)c1c(C)[nH]c(C(=O)N/N=C/c2ccc(Br)cc2)c1C	-0.5	79.5*	52.1	-71.5	8.7	25.1	46.4	50.4*	60.7*	-18.1
COc1ccc(-c2c(NC(=O)CC(C)C)n(C)c3ccccc3c2=O)cc1OC	0.3	-3.6	2.6	8.3	0.0	nt	nt	nt	nt	nt
CCc1c(C)nc2ncnn2c1NCCc1ccc(OC)cc1	4.2	78.2*	62.2*	-15.2	0.6	nt	68.0*	60.7*	38.6*	16.5
COc1cc2c(c(OC)c1OC)-c1ccc(OC)c(=O)cc1[C@@H](N(C)CC#CCO)CC2	2.1	62.7*	65.9*	-243.9	6.0	nt	61.7*	58.4*	61.6*	40.6*
O=C(Nc1ccc(N2CCOCC2)c(Cl)c1)c1cccc(F)c1	12.6	-151.5	-78.4	-142.9	2.6	-15.5	-96.3	nt	nt	nt
COc1ccc(/C=N/N2C(C)CCCC2C)cc1OC (stereo not drawn)	0.8	-22.8	5.7	2.8	-1.0	nt	nt	nt	nt	nt
CCc1nc(SCC(=O)N2c3ccccc3CC2C)c2c(C)c(C)sc2n1 (stereo not drawn)	0.8	-56.0	16.4	i	-0.3	8.9	nt	nt	nt	nt	697 NFkB conf=i
CN1CCC2(CCN3CCc4c(oc5ccccc45)C3C2)N(C)C1=O (stereo not drawn)	nt	nt	nt	nt	nt	-3.6	nt	nt	nt	nt
CCN(CC)S(=O)(=O)c1ccc(Oc2ccc(S(=O)(=O)N(CC)CC)cc2)cc1	5.0	55.0*	80.2*	84.5*	-3.6	72.3*	74.7*	85.4*	45.4*	29.5*	697 NFkB conf=87.0*
Cc1csc2ncnc(NC3CCN(Cc4ccccc4)CC3)c12	9.7	68.2*	69.5*	-5.4	2.2	63.9	58.0*	75.2*	21.7	43.6*
O=C/C(=C\Nc1ccc(Cl)cn1)c1nc2ccccc2o1	-0.4	3.0	7.2	23.2	-0.3	7.2	nt	nt	nt	nt
COc1ccc(C(=O)NC2CCN(CC(=O)NCc3ccccc3F)CC2)cc1	0.1	9.3	9.6	4.0	0.6	nt	nt	nt	nt	nt
O=c1[nH]c(Nc2nc3ccccc3o2)nc2c1CCCC2	30.3	71.0*	61.8*	-274.9	-0.8	96.6*	-50.0	63.6*	38.6*	44.0*	697 NFkB conf=-99.0
CCC(=O)Nc1cccc(-c2ccc(N3CCC(C)CC3)nn2)c1	-2.5	-71.4	-25.4	-258.0	-6.2	nt	nt	nt	nt	nt	697 NFkB conf=-322.5
NC(=O)CCCn1c(C(=O)c2cc(Cl)c(N)c(Cl)c2)c2ccc([N+](=O)[O-])cc2[n+]1[O-]	-1.1	25.5	8.5	-314.2	2.0	nt	nt	nt	nt	nt	697 NFkB conf=-334.6
SMILES	CHOP UPR activ	Jurkat NFkB inh	Gli-Sufu antag	697 NFkB inh	XBP1 UPR activ	CHOP inh	Jurkat NFkB conf	Gli antag conf	SufuKO cytotox	Wnt3a counter	others
COc1ccccc1CNS(=O)(=O)c1ccc(-c2cc(C)no2)cc1	0.3	60.4*	51.0	-54.5	0.9	nt	48.2*	42.7	56.7*	-53.8
O=C(Cn1cc(C(=O)C(F)(F)F)c2ccccc21)Nc1ccccc1F	-2.4	-7.9	34.4	3.4	-5.2	nt	nt	nt	nt	nt
COc1ccc(/C=N/Nc2nc(N3CCCCC3)nc(N3CCCCC3)n2)cc1[N+](=O)[O-]	-0.3	-5.6	nt	-8.3	-3.0	22.3	nt	nt	nt	nt
CCN(CC)S(=O)(=O)c1cccc(NC(=O)CNc2cccc(S(=O)(=O)N3CCCC3)c2)c1	6.1	56.0*	73.3*	42.5*	-1.7	nt	58.0*	74.8*	37.6*	20.8	697 NFkB conf=66.8*
Cc1ccc(CNC(=O)CCS(=O)(=O)Cc2ccc(C)cc2)cc1	-1.3	1.4	51.2	-27.9	-3.4	nt	nt	23.9	1.1	10.3
COc1cccc(/C=N/Nc2ncnc3c2ncn3Cc2ccccc2)c1O	0.1	63.5*	51.1	-34.1	2.3	67.9	67.3*	78.3*	31.7*	68.9*
Brc1ccc(-c2ncc(-c3ccccc3)cn2)cc1	1.8	-149.8	-81.0	-289.0	-7.3	16.9	nt	nt	nt	nt	697 NFkB conf=-210.0
O=C(Nc1ncc(Cc2ccc(SC(F)F)cc2)s1)c1ccc(OC(F)F)cc1	3.0	75.9*	60.3*	-494.7	13.8	71.7*	57.7*	71.1*	66.2*	4.0	697 NFkB conf=-274.2
